These results are taken from ChEMBL document CHEMBL3046946, “Design, synthesis, and insecticidal activities of new N-benzoyl-N'-phenyl-N'-sulfenylureas” (2009).

≈ marks a conversion by molar mass, not a printed value.

Usually mortality stands for the percentage killed. A word on the LC50: it is the concentration lethal to half of the exposed cells or organisms.

Type in all cases: functional
In test [1] the test system is Mythimna separata. The test can be described thus: Insecticidal activity against fourth-instar larval stage of Mythimna separata (Oriental armyworm) in compound-pretreated corn leaves assessed as mortality at 2.5 mg/l at 25 +/-1degC after 4 days.
The test system of test [2] is Mythimna separata. As to the kind of experiment: Insecticidal activity against fourth-instar larval stage of Mythimna separata (Oriental armyworm) in compound-pretreated corn leaves assessed as mortality at 0.25 mg/l at 25 +/-1degC after 4 days.
Test [3] has as its system Mythimna separata. The test can be described thus: Insecticidal activity against fourth-instar larval stage of Mythimna separata (Oriental armyworm) in compound-pretreated corn leaves assessed as mortality at 0.5 mg/l at 25 +/-1degC after 4 days.
In test [4] the test system is Mythimna separata. The test can be described thus: Insecticidal activity against fourth-instar larval stage of Mythimna separata (Oriental armyworm) in compound-pretreated corn leaves assessed as mortality at 1 mg/l at 25 +/-1degC after 4 days.
The test system of test [5] is Culex pipiens pallens. The test can be described thus: Insecticidal activity against fourth-instar larval stage of Culex pipiens pallens (mosquito) assessed as mortality at 0.0025 mg/l at 25 +/-1degC after 8 days. The following applies: 192 h. In short, it runs like this: (§1)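 Compounds dissolved in acetone, then diluted with distilled water to the test concentrations. Twenty fourth-instar larvae were placed in 10 mL of each test solution and reared for 8 days. Mortality was scored on a 0–100 scale, where 0 is no activity and 100 is total kill.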

Test [6] has as its system Culex pipiens pallens. As to the kind of experiment: Insecticidal activity against fourth-instar larval stage of Culex pipiens pallens (mosquito) assessed as mortality at 0.005 mg/l at 25 +/-1degC after 8 days. The following applies: 192 h. The method, boiled down:
as §1

The test system of test [7] is Culex pipiens pallens. As to the kind of experiment: Insecticidal activity against fourth-instar larval stage of Culex pipiens pallens (mosquito) assessed as mortality at 0.01 mg/l at 25 +/-1degC after 8 days. As to conditions: 192 h. In short, it runs like this: as §1
Test [8] concerns Mythimna separata. As to the kind of experiment: Insecticidal activity against fourth-instar larval stage of Mythimna separata (Oriental armyworm) in compound-pretreated corn leaves assessed as mortality at 40 mg/l at 25 +/-1degC after 4 days.
For another test, the system named is Spodoptera exigua. As to the kind of experiment: Insecticidal activity against third-instar larval stage of Spodoptera exigua in cabbage leaves assessed as mortality at 25 +/-1degC treated for 5 secs before larval infestation measured after 4 days by leaf dip method. The following applies: foliar, 96 h. The method, boiled down:
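Leaf-dip assay. Fresh cabbage leaf disks (1.8 cm diameter) were dipped in test solution for 5 s before larvae were added. LC50 was calculated by Finney probit analysis of the mortality regression lines.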

In the next test the test system is Plutella xylostella. As to the kind of experiment: Insecticidal activity against larvae of Plutella xylostella (diamondback moth) in cabbage leaves assessed as mortality at 25 +/-1degC treated for 5 secs before larval infestation measured after 4 days by leafdip method. The following applies: 96 h. The method, boiled down:
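Leaf-dip assay. Cabbage leaf disks (1.8 cm diameter) were dipped in test solution for 5 s, air-dried, and placed in tubes lined with filter paper. Ten second-instar larvae were added per tube. Percent mortality was read 4 days after treatment, in triplicate. LC50 was derived by Finney probit analysis of the mortality regression lines.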

For test [9], the system named is Culex pipiens pallens. As to the kind of experiment: Insecticidal activity against fourth-instar larval stage of Culex pipiens pallens (mosquito) assessed as mortality at 1 mg/l at 25 +/-1degC after 8 days. As to conditions: 192 h. The method, boiled down: as §1
In test [10] the test system is Culex pipiens pallens. As to the kind of experiment: Insecticidal activity against fourth-instar larval stage of Culex pipiens pallens (mosquito) assessed as mortality at 2.5 mg/l at 25 +/-1degC after 8 days. As to conditions: 192 h. The method, boiled down: as §1
Test [11] has as its system Culex pipiens pallens. As to the kind of experiment: Insecticidal activity against fourth-instar larval stage of Culex pipiens pallens (mosquito) assessed as mortality at 5 mg/l at 25 +/-1degC after 8 days. As to conditions: 192 h. The method, boiled down: as §1
Test [12] deals with Mythimna separata. The test can be described thus: Insecticidal activity against fourth-instar larval stage of Mythimna separata (Oriental armyworm) in compound-pretreated corn leaves assessed as mortality at 50 mg/l at 25 +/-1degC after 4 days.
Test [13] deals with Mythimna separata. The test can be described thus: Insecticidal activity against fourth-instar larval stage of Mythimna separata (Oriental armyworm) in compound-pretreated corn leaves assessed as mortality at 100 mg/l at 25 +/-1degC after 4 days.
The subject of test [14] is Mythimna separata. As to the kind of experiment: Insecticidal activity against fourth-instar larval stage of Mythimna separata (Oriental armyworm) in compound-pretreated corn leaves assessed as mortality at 200 mg/l at 25 +/-1degC after 4 days.

With `O=C(NC(=O)N(SSNc1ccc(C(F)(F)F)cc1)c1ccc(C(F)(F)F)cc1)c1ccccc1Cl`, in the test with Mythimna separata [1], the mortality at 2.5 µg/mL is 100%. In addition, the mortality at 0.25 µg/mL in the test with Mythimna separata [2] came out at 0%. Moreover, in the test on Mythimna separata [3], the mortality at 0.5 µg/mL was determined as 60%. In addition, the mortality at 1 µg/mL in the test on Mythimna separata [4] came out at 70%.

Consider `O=C(NC(=O)N(SSNc1ccc(OC(F)(F)F)cc1)c1ccc(OC(F)(F)F)cc1)c1ccccc1Cl`, for which the mortality at 0.25 µg/mL in the test on Mythimna separata [2] amounted to 30%. Moreover, the mortality at 0.5 µg/mL in the test with Mythimna separata [3] came out at 60%. In addition, the mortality at 1 µg/mL with Mythimna separata [4] is 100%.

`O=C(NC(=O)N(SN1CCOCC1)c1ccc(Cl)cc1)c1c(F)cccc1F`: the mortality at 0.0025 µg/mL in the test on Culex pipiens pallens [5] is 0%. In the test on Culex pipiens pallens [6], the mortality at 0.005 µg/mL amounted to 30%. In the test with Culex pipiens pallens [7], the mortality at 0.01 µg/mL was 100%. In addition, the mortality at 0.25 µg/mL in the test with Mythimna separata [2] is 80%. The mortality at 0.5 µg/mL with Mythimna separata [3] was 100%. The mortality at 1 µg/mL in the test with Mythimna separata [4] was 100%.

Take `CCOC(=O)CCN(Cc1ccccc1)SN(C(=O)NC(=O)c1c(F)cccc1F)c1ccc(Cl)cc1`: the mortality at 0.005 µg/mL in the test on Culex pipiens pallens [6] was found to be 0%. In addition, in the test on Culex pipiens pallens [7], the mortality at 0.01 µg/mL was 60%. Also, the mortality at 0.25 µg/mL in the test with Mythimna separata [2] was 30%. In the test with Mythimna separata [3], the mortality at 0.5 µg/mL was 50%. In addition, in the test with Mythimna separata [4], the mortality at 1 µg/mL was 100%.

As to `O=C(NC(=O)N(SNc1ccc(OC(F)(F)F)cc1)c1ccc(OC(F)(F)F)cc1)c1c(F)cccc1F`, the mortality at 0.25 µg/mL with Mythimna separata [2] worked out at 40%. Further, the mortality at 0.5 µg/mL in the test on Mythimna separata [3] was found to be 90%. For the same compound, in the test with Mythimna separata [4], the mortality at 1 µg/mL was 100%.

`O=C(NC(=O)N(SN1CCCCC1)c1ccc(Cl)cc1)c1c(F)cccc1F`: the mortality at 0.0025 µg/mL in the test with Culex pipiens pallens [5] worked out at 0%. The mortality at 0.005 µg/mL in the test with Culex pipiens pallens [6] came out at 0%. For the same compound, the mortality at 0.01 µg/mL in the test on Culex pipiens pallens [7] is 90%. Moreover, the mortality at 0.25 µg/mL in the test with Mythimna separata [2] worked out at 20%. Besides, the mortality at 0.5 µg/mL with Mythimna separata [3] is 100%. In the test with Mythimna separata [4], the mortality at 1 µg/mL was 100%.

In the case of `CCOC(=O)CCN(Cc1ccccc1)SN(C(=O)NC(=O)c1c(F)cccc1F)c1ccc(OC(F)(F)F)cc1`, the mortality at 0.01 µg/mL in the test on Culex pipiens pallens [7] stood at 100%. The mortality at 40 µg/mL in the test on Mythimna separata [8] was 0.0025%. Besides, the mortality at 1 µg/mL in the test on Mythimna separata [4] worked out at 100%.

For the compound `O=C(NC(=O)c1ccccc1Cl)Nc1ccc(OC(F)(F)F)cc1` [TRIFLUMURON], the LC50 amounted to 12 µg/mL (≈ 33.5 µM) in the test on Spodoptera exigua and 49.3 µg/mL (≈ 137 µM) with Plutella xylostella. For the same compound, the mortality at 2.5 µg/mL in the test with Mythimna separata [1] was determined as 100%. In addition, the mortality at 0.25 µg/mL in the test with Mythimna separata [2] stood at 20%. Besides, the mortality at 0.5 µg/mL in the test on Mythimna separata [3] turned out to be 40%. Moreover, the mortality at 1 µg/mL in the test on Mythimna separata [4] stood at 95%.

Consider `O=C(NC(=O)N(SN(C(=O)NC(=O)c1c(F)cccc1F)c1ccc(OC(F)(F)F)cc1)c1ccc(OC(F)(F)F)cc1)c1c(F)cccc1F`, for which, in the test with Mythimna separata [2], the mortality at 0.25 µg/mL was 20%. Further, the mortality at 0.5 µg/mL in the test on Mythimna separata [3] turned out to be 55%. Moreover, the mortality at 1 µg/mL in the test on Mythimna separata [4] came to 100%.

As to `O=C(NC(=O)N(SN1CCCCC1)c1ccccc1)c1c(F)cccc1F`, the mortality at 1 µg/mL with Culex pipiens pallens [9] amounted to 0%. Also, in the test on Culex pipiens pallens [10], the mortality at 2.5 µg/mL was determined as 70%. Further, the mortality at 5 µg/mL with Culex pipiens pallens [11] worked out at 100%. In addition, the mortality at 50 µg/mL with Mythimna separata [12] was found to be 0%. In addition, the mortality at 100 µg/mL in the test with Mythimna separata [13] was 40%. Besides, the mortality at 200 µg/mL in the test on Mythimna separata [14] was 90%.

As for `O=C(NC(=O)N(SNc1ccc(Cl)cc1)c1ccc(Cl)cc1)c1c(F)cccc1F`, in the test on Mythimna separata [2], the mortality at 0.25 µg/mL came out at 0%. The mortality at 0.5 µg/mL in the test on Mythimna separata [3] came to 70%. For the same compound, in the test on Mythimna separata [4], the mortality at 1 µg/mL worked out at 100%.

Take `O=C(NC(=O)N(SN(C(=O)NC(=O)c1c(F)cccc1F)c1ccc(OC(F)(F)F)cc1)c1ccc(OC(F)(F)F)cc1)c1ccccc1Cl`: the values for the LC50 with Spodoptera exigua and with Plutella xylostella were 31.4 µg/mL (≈ 42 µM) and 40.1 µg/mL (≈ 53.6 µM), respectively. Further, in the test on Mythimna separata [2], the mortality at 0.25 µg/mL was determined as 50%. Besides, in the test on Mythimna separata [3], the mortality at 0.5 µg/mL was found to be 95%. For the same compound, the mortality at 1 µg/mL in the test on Mythimna separata [4] came to 100%.

For `O=C(NC(=O)N(SSN(C(=O)NC(=O)c1c(F)cccc1F)c1ccc(OC(F)(F)F)cc1)c1ccc(OC(F)(F)F)cc1)c1ccccc1Cl`, the mortality at 0.25 µg/mL in the test on Mythimna separata [2] was determined as 0%. In addition, the mortality at 0.5 µg/mL in the test with Mythimna separata [3] was determined as 40%. Besides, the mortality at 1 µg/mL in the test on Mythimna separata [4] turned out to be 100%.
